Assay results published in ChEMBL document CHEMBL2040757, “New N-arylamino biquinoline derivatives: synthesis, antimicrobial, antituberculosis, and antimalarial evaluation” (Eur J Med Chem, 2012).
Converted amounts (≈) assume the structure as drawn.

Experiments:
Bacillus subtilis = assay: Antibacterial activity against Bacillus subtilis MTCC 441 by broth microdilution method; type: functional
In short: (§1)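 Broth microdilution per NCCLS, with serial dilutions in Mueller Hinton broth and DMSO as diluent. Tubes were incubated overnight at 37 °C. MIC was the lowest concentration giving no visible growth, with the control organism's MIC read to verify concentrations. Tubes without growth were subcultured overnight at 37 °C to judge bacteriostatic versus bactericidal action.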

Clostridium tetani = assay: Antibacterial activity against Clostridium tetani MTCC 449 by broth microdilution method; type: functional
Streptococcus pneumoniae = assay: Antibacterial activity against Streptococcus pneumoniae MTCC 1936 by broth microdilution method; type: functional; in short: as §1
Escherichia coli = assay: Antibacterial activity against Escherichia coli MTCC 443 by broth microdilution method; type: functional; in short: as §1
Salmonella typhi = assay: Antibacterial activity against Salmonella typhi MTCC 98 by broth microdilution method; type: functional, Salmonella enterica subsp. enterica serovar Typhi; conditions: Salmonella enterica
Vibrio cholerae = assay: Antibacterial activity against Vibrio cholerae MTCC 3906 by broth microdilution method; type: functional
Aspergillus fumigatus = assay: Antifungal activity against Aspergillus fumigatus MTCC 3008 by broth microdilution method; type: functional
Candida albicans = assay: Antifungal activity against Candida albicans MTCC 227 by broth microdilution method; type: functional
[1] = test system: Mycobacterium tuberculosis; assay: Growth inhibition of Mycobacterium tuberculosis H37Rv at 6.25 ug/mL after 12 to 28 days relative to control; type: functional
Plasmodium falciparum = assay: Antimalarial activity against trophozoite stage of chloroquine-sensitive Plasmodium falciparum 3D7 infected in human erythrocytes after 48 hrs; type: functional, organism-based; conditions: 3D7, 48 h
In short: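 Parasites were kept in continuous culture in A+ human erythrocytes in RPMI with 10% human serum. Sorbitol-synchronized trophozoites at 1–2% parasitaemia and 2.5% haematocrit were exposed to serial dilutions (maximum 1 mg/ml; 0.02% final DMSO) for 48 h at 37 °C. Growth inhibition was measured; chloroquine and quinine served as positive controls. IC50 came from duplicate experiments.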

SMILES	MIC (Bacillus subtilis) [µg/mL]	MIC (Clostridium tetani) [µg/mL]	MIC (Streptococcus pneumoniae) [µg/mL]	MIC (Escherichia coli) [µg/mL]	MIC (Salmonella typhi) [µg/mL]	MIC (Vibrio cholerae) [µg/mL]	MIC (Aspergillus fumigatus) [µg/mL]	MIC (Candida albicans) [µg/mL]	inhibition at 6.25 µg/mL [1] [%]	IC50 (Plasmodium falciparum) [µg/mL]
Cc1ccc2nc(Cl)c(C3C(C#N)=C(N)N(Nc4ccccc4)C4=C3C(=O)CC(C)(C)C4)cc2c1 (stereo not given)	500 (≈ 1030 µM)	500 (≈ 1030 µM)	250 (≈ 517 µM)	100 (≈ 207 µM)	200 (≈ 413 µM)	250 (≈ 517 µM)	> 1000	500 (≈ 1030 µM)	12	0.15 (≈ 0.31 µM)
CC1(C)CC(=O)C2=C(C1)N(Nc1ccc(F)cc1)C(N)=C(C#N)C2c1cc2cc(Cl)ccc2nc1Cl (stereo not given)	100 (≈ 191 µM)	500 (≈ 957 µM)	200 (≈ 383 µM)	250 (≈ 479 µM)	500 (≈ 957 µM)	125 (≈ 239 µM)	> 1000	500 (≈ 957 µM)	65	0.154 (≈ 0.295 µM)
Cc1ccc2nc(Cl)c(C3C(C#N)=C(N)N(Nc4ccc(F)cc4)C4=C3C(=O)CC(C)(C)C4)cc2c1 (stereo not given)	250 (≈ 498 µM)	200 (≈ 398 µM)	250 (≈ 498 µM)	250 (≈ 498 µM)	250 (≈ 498 µM)	200 (≈ 398 µM)	1000 (≈ 1990 µM)	1000 (≈ 1990 µM)	33	0.047 (≈ 0.0936 µM)
C=C[C@H]1CN2CC[C@H]1C[C@H]2[C@H](O)c1ccnc2ccc(OC)cc12 [QUININE]	–	–	–	–	–	–	–	–	–	0.268 (≈ 0.826 µM)
O=C(N[C@H](CO)[C@H](O)c1ccc([N+](=O)[O-])cc1)C(Cl)Cl [CHLORAMPHENICOL]	50 (≈ 155 µM)	50 (≈ 155 µM)	50 (≈ 155 µM)	50 (≈ 155 µM)	50 (≈ 155 µM)	50 (≈ 155 µM)	–	–	–	–
CO[C@H]1/C=C/O[C@@]2(C)Oc3c(C)c(O)c4c(O)c(c(/C=N/N5CCN(C)CC5)c(O)c4c3C2=O)NC(=O)/C(C)=C\C=C\[C@H](C)[C@H](O)[C@@H](C)[C@@H](O)[C@@H](C)[C@H](OC(C)=O)[C@@H]1C [RIFAMPIN]	–	–	–	–	–	–	–	–	98	–
Cc1ccc2nc(Cl)c(C3C(C#N)=C(N)N(Nc4ccc(Br)cc4)C4=C3C(=O)CC(C)(C)C4)cc2c1 (stereo not given)	200 (≈ 355 µM)	250 (≈ 444 µM)	250 (≈ 444 µM)	250 (≈ 444 µM)	250 (≈ 444 µM)	250 (≈ 444 µM)	> 1000	250 (≈ 444 µM)	47	0.012 (≈ 0.0213 µM)
Cc1ccc2nc(Cl)c(C3C(C#N)=C(N)N(Nc4ccc(Cl)cc4)C4=C3C(=O)CC(C)(C)C4)cc2c1 (stereo not given)	500 (≈ 964 µM)	250 (≈ 482 µM)	250 (≈ 482 µM)	100 (≈ 193 µM)	200 (≈ 386 µM)	200 (≈ 386 µM)	1000 (≈ 1930 µM)	500 (≈ 964 µM)	15	0.008 (≈ 0.0154 µM)
O=C(O)c1cn(C2CC2)c2cc(N3CCNCC3)c(F)cc2c1=O [CIPROFLOXACIN]	–	–	50 (≈ 151 µM)	25 (≈ 75.4 µM)	25 (≈ 75.4 µM)	25 (≈ 75.4 µM)	–	–	–	–
COc1ccc2nc(Cl)c(C3C(C#N)=C(N)N(Nc4ccc(F)cc4)C4=C3C(=O)CC(C)(C)C4)cc2c1 (stereo not given)	250 (≈ 483 µM)	500 (≈ 965 µM)	200 (≈ 386 µM)	125 (≈ 241 µM)	125 (≈ 241 µM)	100 (≈ 193 µM)	500 (≈ 965 µM)	250 (≈ 483 µM)	22	0.25 (≈ 0.483 µM)
COC1=CC(=O)C[C@@H](C)[C@]12Oc1c(Cl)c(OC)cc(OC)c1C2=O [GRISEOFULVIN]	–	–	–	–	–	–	100 (≈ 283 µM)	500 (≈ 1420 µM)	–	–
Cc1ccc(NN2C(N)=C(C#N)C(c3cc4cc(Cl)ccc4nc3Cl)C3=C2CC(C)(C)CC3=O)cc1 (stereo not given)	500 (≈ 964 µM)	250 (≈ 482 µM)	500 (≈ 964 µM)	250 (≈ 482 µM)	250 (≈ 482 µM)	250 (≈ 482 µM)	500 (≈ 964 µM)	500 (≈ 964 µM)	72	0.014 (≈ 0.027 µM)
COc1ccc2nc(Cl)c(C3C(C#N)=C(N)N(Nc4ccc(Cl)cc4)C4=C3C(=O)CC(C)(C)C4)cc2c1 (stereo not given)	100 (≈ 187 µM)	200 (≈ 374 µM)	100 (≈ 187 µM)	250 (≈ 468 µM)	100 (≈ 187 µM)	100 (≈ 187 µM)	> 1000	> 1000	21	0.009 (≈ 0.0168 µM)
CCn1cc(C(=O)O)c(=O)c2cc(F)c(N3CCNCC3)cc21 [NORFLOXACIN]	100 (≈ 313 µM)	50 (≈ 157 µM)	10 (≈ 31.3 µM)	10 (≈ 31.3 µM)	10 (≈ 31.3 µM)	10 (≈ 31.3 µM)	–	–	–	–
